Results taken from ChEMBL document CHEMBL5108061, “Lectin-Targeted Prodrugs Activated by Pseudomonas aeruginosa for Self-Destructive Antibiotic Release” (J Med Chem, 2022).
In brackets after ≈: the same amount, converted by molar mass.

Experiments:
[1] = test system: Pseudomonas aeruginosa; experiment: Antibacterial activity against Pseudomonas aeruginosa PA14 assessed inhibition of bacterial growth preincubated for 3 hrs in matrix containing Pseudomonas aeruginosa cell culture supernatant in PBS buffer followed by overnight grown bacterial culture addition incubated for 18 to 20 hrs by broth microdilution method; type: functional; conditions: time 21-23 hrs
Outline: (§1)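 Prodrug serial dilutions in PBS/20% DMSO (1 mM to 1.9 μM) were diluted about 1:20 into matrix. Matrices: plasma 5 mL + PA14 LB-culture sterile filtrate 1 mL + PBS 4 mL; filtrate 1 mL + PBS 9 mL; PBS alone; plasma 5 mL + LB 1 mL + PBS 4 mL. Preincubation was 3 h at 37 °C, or <10 min at room temperature.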

[2] = test system: Pseudomonas aeruginosa; experiment: Antibacterial activity against Pseudomonas aeruginosa PA14 assessed inhibition of bacterial growth preincubated for 10 mins in matrix containing human blood plasma spiked with fresh LB medium in PBS followed by overnight grown bacterial culture addition incubated for 18 to 20 hrs by broth microdilution method; type: functional; outline: as §1
[3] = test system: Pseudomonas aeruginosa; experiment: Antibacterial activity against Pseudomonas aeruginosa PA14 assessed inhibition of bacterial growth preincubated for 3 hrs in matrix containing 50% human blood plasma and 10% Pseudomonas aeruginosa cell culture supernatant in PBS followed by overnight grown bacterial culture addition incubated for 18 to 20 hrs by broth microdilution method; type: functional; conditions: time 21-23 hrs; outline: as §1
[4] = test system: Pseudomonas aeruginosa; experiment: Antibacterial activity against Pseudomonas aeruginosa PA14 assessed inhibition of bacterial growth preincubated for 10 mins in matrix containing human blood plasma spiked with Pseudomonas aeruginosa cell culture supernatant in PBS buffer followed by overnight grown bacterial culture addition incubated for 18 to 20 hrs by broth microdilution method; type: functional; outline: as §1
[5] = Stability of compound in human blood plasma spiked with Pseudomonas aeruginosa PA14 matrix assessed as hydrolysis of prodrug and measured upto 3 hrs by HPLC-MS/MS analysis; type: ADME, cell-free
[6] = test system: Pseudomonas aeruginosa; experiment: Antibacterial activity against Pseudomonas aeruginosa PA14 assessed inhibition of bacterial growth preincubated for 10 mins in PBS buffer followed by overnight grown bacterial culture addition incubated for 18 to 20 hrs by broth microdilution method; type: functional; outline: as §1
[7] = test system: Pseudomonas aeruginosa; experiment: Antibacterial activity against Pseudomonas aeruginosa PA14 assessed inhibition of bacterial growth preincubated for 3 hrs in PBS buffer followed by overnight grown bacterial culture addition incubated for 18 to 20 hrs by broth microdilution method; type: functional; conditions: time 21-23 hrs; outline: as §1
[8] = test system: Pseudomonas aeruginosa; experiment: Antibacterial activity against Pseudomonas aeruginosa PA14 assessed inhibition of bacterial growth preincubated for 3 hrs in matrix containing human blood plasma spiked with Pseudomonas aeruginosa cell culture supernatant in PBS buffer followed by overnight grown bacterial culture addition incubated for 18 to 20 hrs by broth microdilution method; type: functional; outline: as §1
[9] = test system: Pseudomonas aeruginosa; experiment: Antibacterial activity against Pseudomonas aeruginosa PA14 assessed inhibition of bacterial growth preincubated for 3 hrs in matrix containing human blood plasma spiked with fresh LB medium in PBS followed by overnight grown bacterial culture addition incubated for 18 to 20 hrs by broth microdilution method; type: functional; conditions: time 21-23 hrs; outline: as §1
[10] = molecular target: Fucose-binding lectin PA-IIL (Pseudomonas aeruginosa (strain ATCC 15692 / DSM 22644 / CIP 104116 / JCM14847 / LMG 12228 / 1C / PRS 101 / PAO1), UniProt Q9HYN5); experiment: Competitive binding affinity to recombinant Pseudomonas aeruginosa PAO1 LecB expressed in Escherichia coli BL21(DE3) incubated for 4 to 8 hrs by fluorescent polarization assay
[11] = molecular target: T1, Elastase (Pseudomonas aeruginosa (strain ATCC 15692 / PAO1 / 1C / PRS 101 / LMG12228), UniProt P14756); experiment: Prodrug activation assessed as LasB-mediated drug release in Pseudomonas aeruginosa PA14 cell supernatant in presence of human blood plasma and measured for 3 hrs by HPLC-MS analysis; type: cell-free
[12] = test system: Pseudomonas aeruginosa; experiment: Antibacterial activity against Pseudomonas aeruginosa PA14 assessed inhibition of bacterial growth incubated for 18 to 20 hrs by broth microdilution method; type: functional; conditions: time 18-20 hrs
Outline: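 Broth microdilution per EUCAST in Müller-Hinton broth II, no matrix preincubation. […] Inoculum from overnight LB-agar colonies adjusted to OD600 0.08–0.13, diluted 1:100, final 5 × 10^5 cfu/mL.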

[13] = molecular target: T2, PA-I galactophilic lectin (Pseudomonas aeruginosa (strain ATCC 15692 / PAO1 / 1C / PRS 101 / LMG12228), UniProt Q05097); experiment: Competitive binding affinity to recombinant Pseudomonas aeruginosa LecA expressed in Escherichia coli BL21(DE3) incubated for 30 to 60 mins by fluorescent polarization assay
T2 sequence (Q05097 whole entry): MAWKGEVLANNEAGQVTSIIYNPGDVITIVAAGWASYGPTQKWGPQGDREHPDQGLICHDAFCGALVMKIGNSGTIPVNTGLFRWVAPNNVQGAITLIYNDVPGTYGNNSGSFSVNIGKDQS
Outline: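 Recombinant LecA (E. coli BL21(DE3), galactosyl-sepharose purified) at 40 μM with 20 nM fluorescein-galactoside reporter in TBS/Ca pH 7.4; compounds serially diluted with 30% DMSO co-solvent, technical triplicates; 30–60 min at 22 °C; fluorescence polarization (ex 485/em 535); four-parameter fit with plateaus fixed by pNP-β-D-Gal control; ≥3 independent experiments.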

[14] = test system: A549; experiment: Cytotoxicity against human A549 cells assessed as reduction in cell viability incubated for 24 hrs by MTT assay
[15] = Protein binding in human plasma at 1 uM incubated for incubated for 2 hrs by HPLC-MS/MS analysis; type: ADME, cell-free
Outline: (§2)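 Rapid equilibrium dialysis; compound at 1 μM final in pooled CD-1 mouse plasma or pooled mixed-gender human plasma, dialysed against buffer; naproxen as high-binding control.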

[16] = Stability in mouse plasma assessed as half life at 1 uM and measured upto 240 mins by HPLC-MS/MS analysis; type: ADME, cell-free; conditions: 4 h
Outline: (§3)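 Compound at 1 μM final in prewarmed mouse or human plasma (pH 7.4), 37 °C, sampled at 0–240 min; extracted with acetonitrile containing caffeine internal standard; HPLC-MS/MS, peak area normalized to internal standard and time 0; procaine and procainamide controls; ≥3 independent repeats.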

[17] = Protein binding in CD-1 mouse plasma at 1 uM incubated for incubated for 2 hrs by HPLC-MS/MS analysis; type: ADME, cell-free; outline: as §2
[18] = Stability in human plasma assessed as half life at 1 uM and measured upto 240 mins by HPLC-MS/MS analysis; type: ADME, cell-free; conditions: 4 h; outline: as §3
[19] = molecular target: T1, Elastase; experiment: Prodrug activation assessed as LasB- mediated drug release in Pseudomonas aeruginosa PA14 cell supernatant and measured after 24 hrs by HPLC-MS analysis
[20] = Drug uptake in human A549 cells assessed as intracellular accumulation at 10 ug/ml incubated for 15 to 60 mins by HPLC-MS/MS analysis; type: ADME, cell-based; conditions: time 15-60 min, dose 10 µg/ml
Outline: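 A549 cells grown to 95% confluence in DMEM/10% FCS, exposed to 10 μg/mL compound for 15, 30 and 60 min at 37 °C; washed twice with PBS, lysed in MeOH; medium, washes and extracts extracted with MeOH containing caffeine internal standard and quantified by HPLC-MS/MS against calibration/QC samples; technical duplicates, two biological replicates.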

T1 sequence (P14756 whole entry): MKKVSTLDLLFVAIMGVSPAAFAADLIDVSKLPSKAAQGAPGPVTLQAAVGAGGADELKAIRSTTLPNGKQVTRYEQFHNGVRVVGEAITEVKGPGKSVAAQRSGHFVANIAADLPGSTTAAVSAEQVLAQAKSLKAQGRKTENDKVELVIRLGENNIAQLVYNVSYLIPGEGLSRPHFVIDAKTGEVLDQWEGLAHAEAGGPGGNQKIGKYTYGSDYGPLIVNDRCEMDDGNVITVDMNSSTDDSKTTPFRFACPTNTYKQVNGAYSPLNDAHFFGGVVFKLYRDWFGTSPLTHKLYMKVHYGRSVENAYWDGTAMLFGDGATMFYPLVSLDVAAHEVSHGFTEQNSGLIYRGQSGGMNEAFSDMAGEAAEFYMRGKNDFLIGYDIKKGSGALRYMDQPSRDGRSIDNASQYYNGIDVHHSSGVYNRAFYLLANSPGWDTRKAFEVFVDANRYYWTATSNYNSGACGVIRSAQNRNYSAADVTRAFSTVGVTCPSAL
Chain of Fucose-binding lectin PA-IIL (Q9HYN5 whole entry): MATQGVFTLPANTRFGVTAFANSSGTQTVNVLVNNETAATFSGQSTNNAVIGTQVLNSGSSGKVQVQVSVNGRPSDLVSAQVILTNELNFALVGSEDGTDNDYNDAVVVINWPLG

## CC(C)C[C@H](NC(=O)CNC(=O)[C@H](C)NC(=O)c1ccc(S(=O)(=O)NC[C@H]2O[C@@H](C)[C@@H](O)[C@@H](O)[C@@H]2O)cc1)C(=O)N[C@@H](C)C(=O)N1CCN(c2cc3c(cc2F)c(=O)c(C(=O)O)cn3C2CC2)CC1
[1]
  MIC: ≥ 25 µM
[2]
  MIC: ≥ 25 µM
[3]
  MIC: ≥ 25 µM
[4]
  MIC: ≥ 25 µM
[5]
  Stability: Stable
[6]
  MIC: > 25 µM
[7]
  MIC: > 25 µM
[8]
  MIC: ≥ 25 µM
[9]
  MIC: ≥ 25 µM
[10]
  IC50: 4.63 µM
[11]
  Drug metabolism: Metabolite_Notdetected

## CC(C)C[C@H](NC(=O)CNC(=O)[C@H](C)NC(=O)c1ccc(S(=O)(=O)NC[C@H]2O[C@@H](C)[C@@H](O)[C@@H](O)[C@@H]2O)cc1)C(=O)N[C@@H](C)C(=O)NC[C@@H]1CCN(c2cc3c(cc2F)c(=O)c(C(=O)O)cn3C2CC2)C1
[1]
  MIC: 1.56 µM (≈ 1.56 µg/mL)
[2]
  MIC: ≥ 25 µM
[3]
  MIC: 1.56 µM (≈ 1.56 µg/mL)
[4]
  MIC: 3.13 µM (≈ 3.13 µg/mL)
[5]
  Stability: Stable
[6]
  MIC: > 25 µM
[7]
  MIC: > 25 µM
[8]
  MIC: 3.13 µM (≈ 3.13 µg/mL)
[9]
  MIC: 12.5 µM (≈ 12.5 µg/mL)
[10]
  IC50: 4.29 µM
[11]
  Drug metabolism: Metabolite_Detected

## O=C(O)c1cn(C2CC2)c2cc(N3CCNCC3)c(F)cc2c1=O [CIPROFLOXACIN]
[12]
  MIC: 0.125 µM (≈ 0.0414 µg/mL)
[2]
  MIC: 0.156 µM (≈ 0.0517 µg/mL)
[3]
  MIC: 0.156 µM (≈ 0.0517 µg/mL)
[4]
  MIC: 0.25 µM (≈ 0.0828 µg/mL)
[6]
  MIC: 0.125 µM (≈ 0.0414 µg/mL)
[7]
  MIC: 0.125 µM (≈ 0.0414 µg/mL)
[9]
  MIC: 0.156 µM (≈ 0.0517 µg/mL)

## CC(C)C[C@H](NC(=O)CNC(=O)[C@H](C)NC(=O)c1ccc(S[C@@H]2O[C@H](CO)[C@H](O)[C@H](O)[C@H]2O)cc1)C(=O)N[C@@H](C)C(=O)N1CCN(c2cc3c(cc2F)c(=O)c(C(=O)O)cn3C2CC2)CC1
[1]
  MIC: ≥ 25 µM
[2]
  MIC: > 25 µM
[3]
  MIC: ≥ 25 µM
[4]
  MIC: ≥ 25 µM
[5]
  Stability: Stable
[6]
  MIC: > 25 µM
[7]
  MIC: > 25 µM
[13]
  IC50: 31.7 µM
[8]
  MIC: ≥ 25 µM
[9]
  MIC: ≥ 25 µM
[11]
  Drug metabolism: Metabolite_Notdetected

## NC[C@@H]1CCN(c2cc3c(cc2F)c(=O)c(C(=O)O)cn3C2CC2)C1
[12]
  MIC: 0.29 µM (≈ 0.1 µg/mL)

## CC(C)C[C@H](NC(=O)CNC(=O)[C@H](C)NC(=O)c1ccc(S[C@@H]2O[C@H](CO)[C@H](O)[C@H](O)[C@H]2O)cc1)C(=O)N[C@@H](C)C(=O)N[C@H]1CCN(c2cc3c(cc2F)c(=O)c(C(=O)O)cn3C2CC2)C1
[1]
  MIC: 0.195 µM (≈ 0.184 µg/mL)
[2]
  MIC: ≥ 25 µM
[3]
  MIC: 0.1 µM (≈ 0.0942 µg/mL)
[4]
  MIC: 0.195 µM (≈ 0.184 µg/mL)
[5]
  Stability: Stable
[6]
  MIC: > 25 µM
[14]
  IC50: 21.7 µM
[15]
  PPB: 97.2%
[16]
  t1/2: > 240 min
[7]
  MIC: > 25 µM
[17]
  PPB: 74%
[13]
  IC50: 29.8 µM
[18]
  t1/2: > 240 min
[8]
  MIC: 0.78 µM (≈ 0.735 µg/mL)
[9]
  MIC: 0.78 µM (≈ 0.735 µg/mL)
[11]
  Drug metabolism: Metabolite_Detected

## CC(C)C[C@H](N)C(=O)N[C@@H](C)C(=O)NC[C@H]1CCN(c2cc3c(cc2F)c(=O)c(C(=O)O)cn3C2CC2)C1
[12]
  MIC: 28 µM (≈ 14.8 µg/mL)

## CC(C)C[C@H](NC(=O)CNC(=O)[C@H](C)NC(=O)c1ccc(S[C@@H]2O[C@H](CO)[C@H](O)[C@H](O)[C@H]2O)cc1)C(=O)N[C@@H](C)C(=O)NC[C@@H]1CCN(c2cc3c(cc2F)c(=O)c(C(=O)O)cn3C2CC2)C1
[1]
  MIC: 1.56 µM (≈ 1.49 µg/mL)
[2]
  MIC: > 25 µM
[3]
  MIC: 1.56 µM (≈ 1.49 µg/mL)
[4]
  MIC: 3.13 µM (≈ 2.99 µg/mL)
[5]
  Stability: Stable
[6]
  MIC: > 25 µM
[7]
  MIC: > 25 µM
[13]
  IC50: 28 µM
[8]
  MIC: 1.56 µM (≈ 1.49 µg/mL)
[9]
  MIC: 12.5 µM (≈ 12 µg/mL)
[11]
  Drug metabolism: Metabolite_Detected

## O=[N+]([O-])c1ccc(O[C@@H]2O[C@H](CO)[C@H](O)[C@H](O)[C@H]2O)cc1
[13]
  IC50: 61.9 µM

## CC(C)C[C@H](N)C(=O)N[C@@H](C)C(=O)N[C@H]1CCN(c2cc3c(cc2F)c(=O)c(C(=O)O)cn3C2CC2)C1
[12]
  MIC: 58 µM (≈ 29.9 µg/mL)
[19]
  Drug metabolism: Metabolite_Notdetected

## CC(C)C[C@H](NC(=O)CNC(=O)[C@H](C)NC(=O)c1ccc(S(=O)(=O)NC[C@H]2O[C@@H](C)[C@@H](O)[C@@H](O)[C@@H]2O)cc1)C(=O)N[C@@H](C)C(=O)N[C@H]1CCN(c2cc3c(cc2F)c(=O)c(C(=O)O)cn3C2CC2)C1
[1]
  MIC: 0.39 µM (≈ 0.385 µg/mL)
[2]
  MIC: ≥ 25 µM
[3]
  MIC: 0.1 µM (≈ 0.0987 µg/mL)
[4]
  MIC: 0.78 µM (≈ 0.77 µg/mL)
[5]
  Stability: Stable
[6]
  MIC: > 25 µM
[14]
  IC50: > 50 µM
[15]
  PPB: 51.1%
[16]
  t1/2: 74 min
[7]
  MIC: > 25 µM
[17]
  PPB: 30.1%
[18]
  t1/2: 135 min
[8]
  MIC: 1.56 µM (≈ 1.54 µg/mL)
[9]
  MIC: 0.78 µM (≈ 0.77 µg/mL)
[20]
  Drug uptake: 55 ng/mL
[10]
  IC50: 3.59 µM
[11]
  Drug metabolism: Metabolite_Detected
